Legend:
Assay type in all cases: functional
KM12 = test: Growth inhibition of human KM12 cells at 10 uM after 48 hrs by coulter counter analysis; details: KM12, 48 h, read-out: GI
How it was run: (§1)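 Single-dose NCI 60-line panel screen of test compounds. Cells grown in RPMI 1640 with 10% FBS. Compounds dissolved in DMSO, then diluted in phosphate buffer saline (final DMSO below 1%). Wells run in duplicate at 6 × 10⁴ cells/ml. Controls held PBS and DMSO at matching dilutions. Incubation 48 h at 37 °C under humidified 5% CO2. Cells diluted tenfold in saline and counted by Coulter counter. Percent growth inhibition taken from mean-graph of treated-cell growth.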

NCI-H23 = test: Growth inhibition of human NCI-H23 cells at 10 uM after 48 hrs by coulter counter analysis; details: NCI-H23, 48 h, read-out: GI; how it was run: as §1
MDA-MB-468 = test: Growth inhibition of human MDA-MB-468 cells at 10 uM after 48 hrs by coulter counter analysis; details: MDA-MB-468, 48 h, read-out: GI; how it was run: as §1
HCC 2998 = test: Growth inhibition of human HCC2998 cells at 10 uM after 48 hrs by coulter counter analysis; details: HCC 2998, 48 h, read-out: GI; how it was run: as §1
T47D = test: Growth inhibition of human T47D cells at 10 uM after 48 hrs by coulter counter analysis; details: read-out: GI
How it was run: (§2)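 Single-dose screen in the NCI 60 cell line panel. Cells grown in RPMI 1640 with 10% FBS. Compounds dissolved in DMSO and diluted in phosphate buffered saline, final DMSO under 1%. Duplicate wells seeded from culture at 6 × 10⁴ cells/ml. Incubated 48 h at 37 °C, humidified, 5% CO2. Cells diluted tenfold in saline and Coulter-counted. Percent growth inhibition computed against PBS/DMSO controls.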

CAKI-1 = test: Growth inhibition of human Caki1 cells at 10 uM after 48 hrs by coulter counter analysis; details: CAKI-1, 48 h, read-out: GI; how it was run: as §1
IGROV-1 = test: Growth inhibition of human IGROV1 cells at 10 uM after 48 hrs by coulter counter analysis; details: IGROV-1, 48 h, read-out: GI; how it was run: as §1
BT-549 = test: Growth inhibition of human BT549 cells at 10 uM after 48 hrs by coulter counter analysis; details: BT-549, 48 h, read-out: GI; how it was run: as §1
SNB-75 = test: Growth inhibition of human SNB75 cells at 10 uM after 48 hrs by coulter counter analysis; details: SNB-75, 48 h, read-out: GI; how it was run: as §2
SK-MEL-28 = test: Growth inhibition of human SK-MEL-28 cells at 10 uM after 48 hrs by coulter counter analysis; details: SK-MEL-28, 48 h, read-out: GI; how it was run: as §1
HL-60(TB) = test: Growth inhibition of human HL-60(TB) cells at 10 uM after 48 hrs by coulter counter analysis; details: HL-60, 48 h, read-out: GI
How it was run: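 Cells grown in RPMI 1640 with 10% FBS. Compound was dissolved in DMSO and diluted in PBS (under 1% DMSO final), then added in duplicate wells to culture at 6 × 10⁴ cells/ml. PBS/DMSO vehicle controls were included. Incubated at 37 °C, humidified 5% CO₂, for 48 h. Cells were diluted 10-fold in saline and Coulter-counted. Single-dose NCI-60 screen, read as percent growth inhibition.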

NCI-H322M = test: Growth inhibition of human NCI-H322M cells at 10 uM after 48 hrs by coulter counter analysis; details: read-out: GI; how it was run: as §1
Malme-3M = test: Growth inhibition of human MALME-3M cells at 10 uM after 48 hrs by coulter counter analysis; details: read-out: GI; how it was run: as §1
SN12C = test: Growth inhibition of human SN12C cells at 10 uM after 48 hrs by coulter counter analysis; details: read-out: GI; how it was run: as §1
M14 = test: Growth inhibition of human M14 cells at 10 uM after 48 hrs by coulter counter analysis; details: M14, 48 h, read-out: GI; how it was run: as §1
SR = test: Growth inhibition of human SR cells at 10 uM after 48 hrs by coulter counter analysis; details: read-out: GI; how it was run: as §2
NCI-H460 = test: Growth inhibition of human NCI-H460 cells at 10 uM after 48 hrs by coulter counter analysis; details: NCI-H460, 48 h, read-out: GI; how it was run: as §1
OVCAR-8 = test: Growth inhibition of human OVCAR8 cells at 10 uM after 48 hrs by coulter counter analysis; details: OVCAR-8, 48 h, read-out: GI; how it was run: as §1
LOX IMVI = test: Growth inhibition of human LOXIMVI cells at 10 uM after 48 hrs by coulter counter analysis; details: read-out: GI; how it was run: as §1
CCRF-CEM = test: Growth inhibition of human CCRF-CEM cells at 10 uM after 48 hrs by coulter counter analysis; details: read-out: GI; how it was run: as §1
786-0 = test: Growth inhibition of human 786-0 cells at 10 uM after 48 hrs by coulter counter analysis; details: 786-0, 48 h, read-out: GI; how it was run: as §1
SNB-19 = test: Growth inhibition of human SNB19 cells at 10 uM after 48 hrs by coulter counter analysis; details: SNB-19, 48 h, read-out: GI; how it was run: as §1
MOLT-4 = test: Growth inhibition of human MOLT4 cells at 10 uM after 48 hrs by coulter counter analysis; details: MOLT-4, 48 h, read-out: GI; how it was run: as §1
HCT-116 = test: Growth inhibition of human HCT116 cells at 10 uM after 48 hrs by coulter counter analysis; details: HCT-116, 48 h, read-out: GI; how it was run: as §1
ACHN = test: Growth inhibition of human ACHN cells at 10 uM after 48 hrs by coulter counter analysis; details: read-out: GI; how it was run: as §1
EKVX = test: Growth inhibition of human EKVX cells at 10 uM after 48 hrs by coulter counter analysis; details: read-out: GI; how it was run: as §1
MCF7 = test: Growth inhibition of human MCF7 cells at 10 uM after 48 hrs by coulter counter analysis; details: MCF7, 48 h, read-out: GI; how it was run: as §1
SK-MEL-2 = test: Growth inhibition of human SK-MEL-2 cells at 10 uM after 48 hrs by coulter counter analysis; details: SK-MEL-2, 48 h, read-out: GI; how it was run: as §1
MDA-MB-435 = test: Growth inhibition of human MDA-MB-435 cells at 10 uM after 48 hrs by coulter counter analysis; details: MDA-MB-435, 48 h, read-out: GI; how it was run: as §1
HOP-92 = test: Growth inhibition of human HOP92 cells at 10 uM after 48 hrs by coulter counter analysis; details: HOP-92, 48 h, read-out: GI; how it was run: as §1
OVCAR-3 = test: Growth inhibition of human OVCAR3 cells at 10 uM after 48 hrs by coulter counter analysis; details: OVCAR-3, 48 h, read-out: GI; how it was run: as §1
SF-539 = test: Growth inhibition of human SF539 cells at 10 uM after 48 hrs by coulter counter analysis; details: SF-539, 48 h, read-out: GI; how it was run: as §1
PC-3 = test: Growth inhibition of human PC3 cells at 10 uM after 48 hrs by coulter counter analysis; details: PC-3, 48 h, read-out: GI; how it was run: as §1
COLO 205 = test: Growth inhibition of human COLO205 cells at 10 uM after 48 hrs by coulter counter analysis; details: COLO 205, 48 h, read-out: GI; how it was run: as §1

Compound | inhibition of growth at 10 µM (KM12) [%] | inhibition of growth at 10 µM (NCI-H23) [%] | inhibition of growth at 10 µM (MDA-MB-468) [%] | inhibition of growth at 10 µM (HCC 2998) [%] | inhibition of growth at 10 µM (T47D) [%] | inhibition of growth at 10 µM (CAKI-1) [%] | inhibition of growth at 10 µM (IGROV-1) [%] | inhibition of growth at 10 µM (BT-549) [%] | inhibition of growth at 10 µM (SNB-75) [%] | inhibition of growth at 10 µM (SK-MEL-28) [%] | inhibition of growth at 10 µM (HL-60(TB)) [%] | inhibition of growth at 10 µM (NCI-H322M) [%] | inhibition of growth at 10 µM (Malme-3M) [%] | inhibition of growth at 10 µM (SN12C) [%] | inhibition of growth at 10 µM (M14) [%] | inhibition of growth at 10 µM (SR) [%] | inhibition of growth at 10 µM (NCI-H460) [%] | inhibition of growth at 10 µM (OVCAR-8) [%] | inhibition of growth at 10 µM (LOX IMVI) [%] | inhibition of growth at 10 µM (CCRF-CEM) [%] | also measured
Cc1cnc(NC(=O)CN2CCN(C)CC2)s1 | < 10 | < 10 | < 10 | < 10 | < 10 | < 10 | < 10 | < 10 | < 10 | < 10 | < 10 | < 10 | < 10 | < 10 | < 10 | 51.8 | < 10 | < 10 | < 10 | 75.5 | inhibition of growth at 10 µM (786-0): < 10%; inhibition of growth at 10 µM (SNB-19): < 10%; inhibition of growth at 10 µM (MOLT-4): < 10%; inhibition of growth at 10 µM (HCT-116): < 10%; inhibition of growth at 10 µM (ACHN): < 10%; inhibition of growth at 10 µM (EKVX): < 10%; inhibition of growth at 10 µM (MCF7): < 10%; inhibition of growth at 10 µM (SK-MEL-2): < 10%; inhibition of growth at 10 µM (MDA-MB-435): < 10%; inhibition of growth at 10 µM (HOP-92): < 10%; inhibition of growth at 10 µM (OVCAR-3): < 10%; inhibition of growth at 10 µM (SF-539): < 10%; inhibition of growth at 10 µM (PC-3): < 10%; inhibition of growth at 10 µM (COLO 205): < 10%
Cc1cnc(NC(=O)CN2CCN(c3ccccc3)CC2)s1 | < 10 | < 10 | < 10 | < 10 | < 10 | < 10 | < 10 | < 10 | < 10 | < 10 | < 10 | < 10 | < 10 | < 10 | < 10 | < 10 | < 10 | < 10 | < 10 | 69.3 | inhibition of growth at 10 µM (786-0): < 10%; inhibition of growth at 10 µM (SNB-19): < 10%; inhibition of growth at 10 µM (MOLT-4): < 10%; inhibition of growth at 10 µM (HCT-116): < 10%; inhibition of growth at 10 µM (ACHN): < 10%; inhibition of growth at 10 µM (EKVX): 12.1%; inhibition of growth at 10 µM (MCF7): < 10%; inhibition of growth at 10 µM (SK-MEL-2): < 10%; inhibition of growth at 10 µM (MDA-MB-435): < 10%; inhibition of growth at 10 µM (HOP-92): < 10%; inhibition of growth at 10 µM (OVCAR-3): < 10%; inhibition of growth at 10 µM (SF-539): < 10%; inhibition of growth at 10 µM (PC-3): < 10%; inhibition of growth at 10 µM (COLO 205): < 10%
CCOC(=O)c1sc(NC(=O)CCN2CCOCC2)nc1C | < 10 | < 10 | < 10 | < 10 | < 10 | < 10 | < 10 | < 10 | < 10 | < 10 | < 10 | < 10 | < 10 | < 10 | < 10 | < 10 | < 10 | < 10 | < 10 | < 10 | inhibition of growth at 10 µM (786-0): < 10%; inhibition of growth at 10 µM (SNB-19): < 10%; inhibition of growth at 10 µM (MOLT-4): < 10%; inhibition of growth at 10 µM (HCT-116): < 10%; inhibition of growth at 10 µM (ACHN): < 10%; inhibition of growth at 10 µM (EKVX): < 10%; inhibition of growth at 10 µM (MCF7): < 10%; inhibition of growth at 10 µM (SK-MEL-2): < 10%; inhibition of growth at 10 µM (MDA-MB-435): < 10%; inhibition of growth at 10 µM (HOP-92): 21.9%; inhibition of growth at 10 µM (OVCAR-3): < 10%; inhibition of growth at 10 µM (SF-539): < 10%; inhibition of growth at 10 µM (PC-3): < 10%; inhibition of growth at 10 µM (COLO 205): < 10%

Reference: ChEMBL document CHEMBL2040727, “Substituted thiazoles VI. Synthesis and antitumor activity of new 2-acetamido- and 2 or 3-propanamido-thiazole analogs” (2012)
